In experiment [1] the target is T1, Cathepsin B (Homo sapiens, UniProt P07858). Put plainly: Inhibition of human cathepsin B. The method in brief:
(§1)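 Bovine or human cathepsin B, assayed in 20 mM sodium acetate, pH 5.2, with 0.5 mM dithiothreitol and 2% DMSO. The two enzyme sources were used interchangeably. Ki was taken from Dixon plots, with triplicate assays plotted as 1/v versus inhibitor concentration.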

In experiment [2] the target is T2, Calpain-1 catalytic subunit (Homo sapiens, UniProt P07384).
T2 sequence (P07384 whole entry): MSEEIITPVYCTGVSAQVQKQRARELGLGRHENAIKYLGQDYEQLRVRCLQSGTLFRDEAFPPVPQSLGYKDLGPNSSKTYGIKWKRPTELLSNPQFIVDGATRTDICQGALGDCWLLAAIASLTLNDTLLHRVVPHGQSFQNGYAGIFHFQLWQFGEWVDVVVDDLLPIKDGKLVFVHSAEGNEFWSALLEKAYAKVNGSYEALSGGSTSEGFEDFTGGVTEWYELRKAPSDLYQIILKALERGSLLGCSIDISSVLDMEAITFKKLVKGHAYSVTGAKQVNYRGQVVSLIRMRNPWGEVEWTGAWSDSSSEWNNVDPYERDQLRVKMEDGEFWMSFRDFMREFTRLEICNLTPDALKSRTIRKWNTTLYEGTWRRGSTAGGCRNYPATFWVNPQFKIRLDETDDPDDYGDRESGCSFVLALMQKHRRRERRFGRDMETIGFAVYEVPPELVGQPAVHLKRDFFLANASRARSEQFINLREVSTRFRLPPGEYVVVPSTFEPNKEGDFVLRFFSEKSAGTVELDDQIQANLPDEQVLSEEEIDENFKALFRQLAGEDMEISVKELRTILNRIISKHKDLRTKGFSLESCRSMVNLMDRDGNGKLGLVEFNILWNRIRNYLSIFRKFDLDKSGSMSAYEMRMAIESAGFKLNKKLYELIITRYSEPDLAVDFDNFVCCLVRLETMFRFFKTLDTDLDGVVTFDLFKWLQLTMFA
Put plainly: Inhibition of the cysteine protease human Calpain 1. The gist of the method:
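Calpain assay in 25 mM Tris, pH 8.0, with 10 mM CaCl₂ and 5% DMSO. […] hydrolysis was read as initial velocity (t = 30-60 s) after a 30 s delay, at room temperature. Five or more inhibitor concentrations (not above 2 × K_obs) were used at two fixed substrate levels. Ki came from Dixon plots (1/v vs I) averaged over triplicates.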

Experiment [3] has as its target T1, Cathepsin B. In words: Compound was evaluated for the inhibition of Cathepsin B; Gives nonlinear dixon plots. The gist of the method: as §1
Experiment [4] deals with Cathepsin B (Bos taurus, UniProt P07688). Put plainly: Inhibition of bovine cathepsin B. The method in brief:
as §1

Experiment [5] concerns the target T1, Cathepsin B. In words: Compound was evaluated for the inhibition of Cathepsin B. The method in brief: as §1

What is called Ki is the dissociation constant of the complex between target and ligand, obtained from inhibition or displacement. A low value points to a stronger hold on the target.

SMILES strings stand for the structures.
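Wherever IC is given: measured as membrane permeability of platelets.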

Turning to `CCC(NC(=O)C(CC(C)C)NC(=O)OCc1ccccc1)C(=O)C(=O)NCC1(C)CC(O)CC(C)(C)C1` (stereo not given), the Ki at Cathepsin B [1] is 890 nM; in experiment [2], 420 nM. Further, in the experiment filed under Rattus norvegicus, the IC came to 103 µM.
Take `CCC(NC(=O)C(CC(C)C)NC(=O)OCc1ccccc1)C(=O)C(=O)NCCc1ccc(O)cc1` (stereo not given): the IC in the experiment filed under Rattus norvegicus stood at 23 µM. Also, the Ki in experiment [2] was 380 nM; on Cathepsin B [3], “Non linear Dixon plots”.
Turning to `CCC(NC(=O)C(CC(C)C)NC(=O)OCc1ccccc1)C(=O)C(=O)NCc1cc(OC)cc(OC)c1` (stereo not given), the results for the Ki (at Cathepsin B [1]; in experiment [2]) were 1800 nM and 2300 nM, respectively. The compound also yielded an IC in the experiment filed under Rattus norvegicus of 30 µM.
For `CC(C)CC(NC(=O)C(c1ccccc1)c1ccccc1)C(=O)NC(Cc1ccccc1)C(=O)C(=O)NCc1ccccn1` (stereo not given), in that order: 2200 nM, 1100 nM and > 300 µM.
For `CCC(NC(=O)C(CC(C)C)NC(=O)OCc1ccccc1)C(=O)C(=O)NCc1ccco1` (stereo not given) the same measures were 6000 nM, 800 nM and 58 µM.
With `CCC(NC(=O)C(CC(C)C)NC(=O)OCc1ccccc1)C(=O)C(=O)NCCO` (stereo not given), the Ki on Cathepsin B [1] came out at 4500 nM; in experiment [2] it was 800 nM. The IC in the experiment listed under Rattus norvegicus was found to be 78 µM.
The compound `CCNC(=O)C(=O)C(Cc1ccccc1)NC(=O)C(CC(C)C)NC(=O)OCc1ccccc1` (stereo not given) came in with a Ki on Cathepsin B [1] of 6000 nM. The compound further returned an IC in the experiment filed under Rattus norvegicus of 22 µM.
For `CCC(NC(=O)C(CC(C)C)NC(=O)OCc1ccccc1)C(=O)C(=O)NCCCCCO` (stereo not given) the same measures were 280 nM and 54 µM.
Consider `CCCC(NC(=O)C(CC(C)C)NC(=O)OCc1ccccc1)C(=O)C(=O)NCCCN1CCOCC1` (stereo not given), for which the Ki on Cathepsin B [1] amounted to 4200 nM; in experiment [2], 250 nM. In the experiment filed under Rattus norvegicus, this compound registered an IC of 18 µM.
For `CCCNC(=O)C(=O)C(Cc1ccccc1)NC(=O)C(CC(C)C)NC(=O)OCc1ccccc1` (stereo not given), in that order: 3000 nM, 350 nM and 31 µM.
On to `CC(C)CC(NC(=O)OCc1ccccc1)C(=O)NC(Cc1ccccc1)C(=O)C(=O)NCCCN1CCOCC1` (stereo not given), for which the Ki at Cathepsin B [1] was 13000 nM; in experiment [2], 120 nM. This compound also showed an IC in the experiment listed under Rattus norvegicus of 54 µM.
On to `CCCNC(=O)C(=O)C(CC)NC(=O)C(CC(C)C)NC(=O)OCc1ccccc1` (stereo not given), for which the IC in the experiment listed under Rattus norvegicus was 70 µM.
Regarding `CCC(NC(=O)C(CC(C)C)NC(=O)OCc1ccccc1)C(=O)C(=O)NCCc1ccccn1` (stereo not given), the IC in the experiment listed under Rattus norvegicus was determined as 70 µM. The same compound gave a Ki in experiment [2] of 410 nM.
As to `CCC(NC(=O)C(CC(C)C)NC(=O)C(c1ccccc1)c1ccccc1)C(=O)C(=O)NCc1ccccn1` (stereo not given), the IC in the experiment listed under Rattus norvegicus worked out at 88 µM.
As for `CCC(NC(=O)C(CC(C)C)NC(=O)OCc1ccccc1)C(=O)C(=O)NCc1ccncc1` (stereo not given), the values for the Ki (at Cathepsin B [1]; in experiment [2]) were 6400 nM and 1100 nM, respectively. The compound also registered an IC in the experiment filed under Rattus norvegicus of 54 µM.
For the compound `CCC(NC(=O)C(CC(C)C)NC(=O)OCc1ccccc1)C(=O)C(=O)NCCc1cccc(OC)c1` (stereo not given), the Ki at Cathepsin B [1] came out at 310 nM; in experiment [2] it was 110 nM.
Regarding `CCC(NC(=O)C(CC(C)C)NC(=O)OCc1ccccc1)C(=O)C(=O)NCCc1ccccc1` (stereo not given), on Cathepsin B [1], the Ki was found to be 1300 nM. Further, in the experiment listed under Rattus norvegicus, the IC worked out at 50 µM.
For `CCC(NC(=O)C(CC(C)C)NC(=O)OCc1ccccc1)C(=O)C(=O)NCCCN1CCOCC1` (stereo not given), the Ki turned out to be 6900 nM at Cathepsin B [1] and 140 nM in experiment [2]. Further, in the experiment listed under Rattus norvegicus, the IC is 45 µM.
For `CCC(NC(=O)C(CC(C)C)NC(=O)OCc1ccccc1)C(=O)C(=O)NCc1ccccc1` (stereo not given), the Ki on Cathepsin B [1] is 2000 nM. In addition, the IC in the experiment filed under Rattus norvegicus is 30 µM.
As to `CCC(NC(=O)C(CC(C)C)NC(=O)OCc1ccccc1)C(=O)C(=O)NCCN1CCOCC1` (stereo not given), the results for the Ki (on Cathepsin B [1]; in experiment [2]) were 2500 nM and 1000 nM, respectively. This compound displayed an IC in the experiment listed under Rattus norvegicus of 23 µM.
Consider `CCCC(NC(=O)C(CC(C)C)NC(=O)OCc1ccccc1)C(=O)C(=O)NCc1ccccn1` (stereo not given), for which the Ki at Cathepsin B [1] came to 750 nM; in experiment [2], 19 nM.
Regarding `CC(C)CC(NC(=O)OCc1ccccc1)C(=O)NC(Cc1ccccc1)C(=O)C(=O)NCC(O)c1ccccc1` (stereo not given), the Ki on Cathepsin B [1] was determined as 2100 nM; in experiment [2] it was 1300 nM. The compound further displayed an IC in the experiment filed under Rattus norvegicus of 44 µM.
For `CCC(NC(=O)C(CC(C)C)NC(=O)OCc1ccccc1)C(=O)C(=O)NCC1CCCO1` (stereo not given), in that order: 4500 nM, 330 nM and 22 µM.
Take `CCC(NC(=O)C(CC(C)C)NC(=O)OCc1ccccc1)C(=O)C(=O)NCCc1ccc(OC)cc1` (stereo not given): the Ki at Cathepsin B [1] was 440 nM; in experiment [2] it was 120 nM.
Regarding `CCC(NC(=O)C(CC(C)C)NC(=O)OCc1ccccc1)C(=O)C(=O)NCC(O)c1ccccc1` (stereo not given), the Ki at Cathepsin B [1] worked out at 370 nM; in experiment [2], 1100 nM. For the same compound, the IC in the experiment filed under Rattus norvegicus stood at 69 µM.
As for `CCC(NC(=O)C(CC(C)C)NC(=O)C(c1ccccc1)c1ccccc1)C(=O)C(=O)NCCCN1CCOCC1` (stereo not given), the results for the Ki (on Cathepsin B [1]; in experiment [2]) were 2300 nM and 800 nM, respectively.
Compound `CCC(NC(=O)C(CC(C)C)NC(=O)C(c1ccccc1)c1ccccc1)C(=O)C(=O)NCC(O)c1ccccc1` (stereo not given) came in with an IC in the experiment listed under Rattus norvegicus of 180 µM. Further, the Ki in experiment [2] is 750 nM; at Cathepsin B [4] it was 170 nM.
Regarding `CCNC(=O)C(=O)C(CC)NC(=O)C(CC(C)C)NC(=O)OCc1ccccc1` (stereo not given), the Ki on Cathepsin B [1] is 2400 nM. In the experiment listed under Rattus norvegicus, this compound had an IC of 100 µM.
In the experiment filed under Rattus norvegicus, `CC(C)CC(NC(=O)OCc1ccccc1)C(=O)NC(Cc1ccccc1)C(=O)C(=O)NCCc1ccccc1` (stereo not given) showed an IC of 100 µM. Moreover, on Cathepsin B [5], the Ki was determined as 9300 nM.
Consider `CCC(NC(=O)C(CC(C)C)NC(=O)OCc1ccccc1)C(=O)C(=O)NCc1cccnc1` (stereo not given), for which the Ki at Cathepsin B [1] was determined as 1200 nM. Besides, in the experiment filed under Rattus norvegicus, the IC is > 300 µM.
For `CCC(NC(=O)C(CC(C)C)NC(=O)OCc1ccccc1)C(=O)C(=O)NCCOCCO` (stereo not given), in that order: 2000 nM and 58 µM.
Regarding `CCC(NC(=O)C(CC(C)C)NC(=O)OCc1ccccc1)C(=O)C(=O)NCCCn1ccnc1` (stereo not given), the Ki amounted to 9900 nM on Cathepsin B [1] and 290 nM in experiment [2].
`CCC(NC(=O)C(CC(C)C)NC(=O)OCc1ccccc1)C(=O)C(=O)NCCc1c[nH]c2ccccc12` (stereo not given) yielded an IC in the experiment listed under Rattus norvegicus of 180 µM. Moreover, the Ki was determined as 300 nM in experiment [2] and 31 nM at Cathepsin B [4].
Turning to `CCC(NC(=O)C(CC(C)C)NC(=O)OCc1ccccc1)C(=O)C(=O)NCc1ccccn1` (stereo not given), the Ki at Cathepsin B [1] is 3000 nM; in experiment [2] it was 640 nM. The IC in the experiment filed under Rattus norvegicus was determined as 110 µM.
On to `CC(C)CC(NC(=O)OCc1ccccc1)C(=O)NC(Cc1ccccc1)C(=O)C(=O)NCc1ccccc1` (stereo not given), for which, in the experiment listed under Rattus norvegicus, the IC was > 300 µM. This compound showed a Ki at Cathepsin B [5] of 4600 nM.
`CCC(NC(=O)C(CC(C)C)NC(=O)OCc1ccccc1)C(=O)C(=O)NCc1nccc2ccccc12` (stereo not given): the results for the Ki (on Cathepsin B [1]; in experiment [2]) were 300 nM and 250 nM, respectively.
On Cathepsin B [1], `CCC(NC(=O)C(CC(C)C)NC(=O)OCc1ccccc1)C(=O)C(=O)NCCCc1ccccc1` (stereo not given) returned a Ki of 200 nM. The IC in the experiment listed under Rattus norvegicus amounted to 100 µM.

The record behind these values is ChEMBL document CHEMBL1129436, “Novel peptidyl alpha-keto amide inhibitors of calpains and other cysteine proteases” (J Med Chem, 1996).
